Experimental data reported in ChEMBL document CHEMBL1926577, “Novel 1,3,4-heterodiazole analogues: synthesis and in-vitro antitumor activity” (2012).

Key:
Type in all cases: functional
[1] = system: CCRF-CEM; assay: Growth inhibition of human CCRF-CEM cells at 10 uM after 48 hrs by coulter counter method; conditions: read-out: GI
Procedure, shortened: (§1)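 NCI 60-cell-line panel, single dose. Compound dissolved first in DMSO, then diluted in phosphate-buffered saline so that every final dilution held under 1% DMSO. Duplicate wells received cells at 6 × 10⁴ cells/ml. Controls held PBS/DMSO at the same dilution. Plates were incubated 48 h at 37 °C under 5% CO₂. Cells were then diluted 10-fold in saline and counted on a Coulter counter, with counts corrected for the dilution. Results are given as percent growth inhibition.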

[2] = system: HL-60(TB); assay: Growth inhibition of human HL-60(TB) cells at 10 uM after 48 hrs by coulter counter method; conditions: HL-60, 48 h, read-out: GI
Procedure, shortened: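 Single-dose screen on the NCI 60-line panel (leukemia subpanel). Compound is dissolved in DMSO and diluted in PBS, with final DMSO below 1%. Duplicate wells hold 6 × 10⁴ cells/ml at 37 °C, 5% CO₂, for 48 h. Cells are counted by Coulter counter after 10-fold saline dilution. Read-out is percent growth versus PBS/DMSO controls, expressed as % growth inhibition.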

[3] = system: K562; assay: Growth inhibition of human K562 cells at 10 uM after 48 hrs by coulter counter method; conditions: K562, 48 h, read-out: GI; procedure, shortened: as §1
[4] = system: MOLT-4; assay: Growth inhibition of human MOLT4 cells at 10 uM after 48 hrs by coulter counter method; conditions: MOLT-4, 48 h, read-out: GI; procedure, shortened: as §1
[5] = system: RPMI-8226; assay: Growth inhibition of human RPMI8226 cells at 10 uM after 48 hrs by coulter counter method; conditions: RPMI-8226, 48 h, read-out: GI; procedure, shortened: as §1
[6] = system: SR; assay: Growth inhibition of human SR cells at 10 uM after 48 hrs by coulter counter method; conditions: read-out: GI; procedure, shortened: as §1
[7] = system: A549; assay: Growth inhibition of human A549 cells at 10 uM after 48 hrs by coulter counter method; conditions: A549, 48 h, read-out: GI; procedure, shortened: as §1
[8] = system: EKVX; assay: Growth inhibition of human EKVX cells at 10 uM after 48 hrs by coulter counter method; conditions: read-out: GI; procedure, shortened: as §1
[9] = system: NCI-H226; assay: Growth inhibition of human NCI-H226 cells at 10 uM after 48 hrs by coulter counter method; conditions: NCI-H226, 48 h, read-out: GI; procedure, shortened: as §1
[10] = system: NCI-H23; assay: Growth inhibition of human NCI-H23 cells at 10 uM after 48 hrs by coulter counter method; conditions: NCI-H23, 48 h, read-out: GI; procedure, shortened: as §1
[11] = system: NCI-H322M; assay: Growth inhibition of human NCI-H322M cells at 10 uM after 48 hrs by coulter counter method; conditions: read-out: GI; procedure, shortened: as §1
[12] = system: NCI-H522; assay: Growth inhibition of human NCI-H522 cells at 10 uM after 48 hrs by coulter counter method; conditions: NCI-H522, 48 h, read-out: GI; procedure, shortened: as §1
[13] = system: HCT-116; assay: Growth inhibition of human HCT116 cells at 10 uM after 48 hrs by coulter counter method; conditions: HCT-116, 48 h, read-out: GI; procedure, shortened: as §1
[14] = system: HCT-15; assay: Growth inhibition of human HCT15 cells at 10 uM after 48 hrs by coulter counter method; conditions: HCT-15, 48 h, read-out: GI; procedure, shortened: as §1
[15] = system: HT-29; assay: Growth inhibition of human HT-29 cells at 10 uM after 48 hrs by coulter counter method; conditions: HT-29, 48 h, read-out: GI; procedure, shortened: as §1
[16] = system: KM12; assay: Growth inhibition of human KM12 cells at 10 uM after 48 hrs by coulter counter method; conditions: KM12, 48 h, read-out: GI; procedure, shortened: as §1
[17] = system: SF-268; assay: Growth inhibition of human SF268 cells at 10 uM after 48 hrs by coulter counter method; conditions: SF-268, 48 h, read-out: GI; procedure, shortened: as §1
[18] = system: SF-295; assay: Growth inhibition of human SF295 cells at 10 uM after 48 hrs by coulter counter method; conditions: SF-295, 48 h, read-out: GI; procedure, shortened: as §1
[19] = system: SNB-19; assay: Growth inhibition of human SNB19 cells at 10 uM after 48 hrs by coulter counter method; conditions: SNB-19, 48 h, read-out: GI; procedure, shortened: as §1
[20] = system: SNB-75; assay: Growth inhibition of human SNB75 cells at 10 uM after 48 hrs by coulter counter method; conditions: SNB-75, 48 h, read-out: GI; procedure, shortened: as §1
[21] = system: U-251; assay: Growth inhibition of human U251 cells at 10 uM after 48 hrs by coulter counter method; conditions: U-251, 48 h, read-out: GI; procedure, shortened: as §1
[22] = system: LOX IMVI; assay: Growth inhibition of human LOXIMVI cells at 10 uM after 48 hrs by coulter counter method; conditions: read-out: GI; procedure, shortened: as §1
[23] = system: Malme-3M; assay: Growth inhibition of human MALME-3M cells at 10 uM after 48 hrs by coulter counter method; conditions: read-out: GI; procedure, shortened: as §1
[24] = system: M14; assay: Growth inhibition of human M14 cells at 10 uM after 48 hrs by coulter counter method; conditions: M14, 48 h, read-out: GI; procedure, shortened: as §1
[25] = system: MDA-MB-435; assay: Growth inhibition of human MDA-MB-435 cells at 10 uM after 48 hrs by coulter counter method; conditions: MDA-MB-435, 48 h, read-out: GI; procedure, shortened: as §1
[26] = system: SK-MEL-2; assay: Growth inhibition of human SK-MEL-2 cells at 10 uM after 48 hrs by coulter counter method; conditions: SK-MEL-2, 48 h, read-out: GI; procedure, shortened: as §1
[27] = system: SK-MEL-28; assay: Growth inhibition of human SK-MEL-28 cells at 10 uM after 48 hrs by coulter counter method; conditions: SK-MEL-28, 48 h, read-out: GI; procedure, shortened: as §1
[28] = system: SK-MEL-5; assay: Growth inhibition of human SK-MEL-5 cells at 10 uM after 48 hrs by coulter counter method; conditions: SK-MEL-5, 48 h, read-out: GI; procedure, shortened: as §1
[29] = system: UACC-257; assay: Growth inhibition of human UACC257 cells at 10 uM after 48 hrs by coulter counter method; conditions: UACC-257, 48 h, read-out: GI; procedure, shortened: as §1
[30] = system: UACC-62; assay: Growth inhibition of human UACC62 cells at 10 uM after 48 hrs by coulter counter method; conditions: UACC-62, 48 h, read-out: GI; procedure, shortened: as §1
[31] = system: IGROV-1; assay: Growth inhibition of human IGROV1 cells at 10 uM after 48 hrs by coulter counter method; conditions: IGROV-1, 48 h, read-out: GI; procedure, shortened: as §1
[32] = system: OVCAR-8; assay: Growth inhibition of human OVCAR8 cells at 10 uM after 48 hrs by coulter counter method; conditions: OVCAR-8, 48 h, read-out: GI; procedure, shortened: as §1
[33] = system: NCI/ADR-RES; assay: Growth inhibition of human NCI/ADR-RES cells at 10 uM after 48 hrs by coulter counter method; conditions: read-out: GI; procedure, shortened: as §1
[34] = system: 786-0; assay: Growth inhibition of human 786-0 cells at 10 uM after 48 hrs by coulter counter method; conditions: 786-0, 48 h, read-out: GI; procedure, shortened: as §1
[35] = system: A498; assay: Growth inhibition of human A498 cells at 10 uM after 48 hrs by coulter counter method; conditions: A498, 48 h, read-out: GI; procedure, shortened: as §1
[36] = system: ACHN; assay: Growth inhibition of human ACHN cells at 10 uM after 48 hrs by coulter counter method; conditions: read-out: GI; procedure, shortened: as §1
[37] = system: CAKI-1; assay: Growth inhibition of human Caki1 cells at 10 uM after 48 hrs by coulter counter method; conditions: CAKI-1, 48 h, read-out: GI; procedure, shortened: as §1
[38] = system: SN12C; assay: Growth inhibition of human SN12C cells at 10 uM after 48 hrs by coulter counter method; conditions: read-out: GI; procedure, shortened: as §1
[39] = system: TK-10; assay: Growth inhibition of human TK10 cells at 10 uM after 48 hrs by coulter counter method; conditions: TK-10, 48 h, read-out: GI; procedure, shortened: as §1
[40] = system: UO-31; assay: Growth inhibition of human UO31 cells at 10 uM after 48 hrs by coulter counter method; conditions: UO-31, 48 h, read-out: GI; procedure, shortened: as §1
[41] = system: PC-3; assay: Growth inhibition of human PC3 cells at 10 uM after 48 hrs by coulter counter method; conditions: PC-3, 48 h, read-out: GI; procedure, shortened: as §1
[42] = system: MCF7; assay: Growth inhibition of human MCF7 cells at 10 uM after 48 hrs by coulter counter method; conditions: MCF7, 48 h, read-out: GI; procedure, shortened: as §1
[43] = system: BT-549; assay: Growth inhibition of human BT549 cells at 10 uM after 48 hrs by coulter counter method; conditions: BT-549, 48 h, read-out: GI; procedure, shortened: as §1
[44] = system: T47D; assay: Growth inhibition of human T47D cells at 10 uM after 48 hrs by coulter counter method; conditions: read-out: GI; procedure, shortened: as §1
[45] = system: MDA-MB-468; assay: Growth inhibition of human MDA-MB-468 cells at 10 uM after 48 hrs by coulter counter method; conditions: MDA-MB-468, 48 h, read-out: GI; procedure, shortened: as §1

Measured: inhibition of growth at 10 µM

NC1=CC(N)=NC2OC(c3ccccc3)=NN12 (stereo not given)
27%: [40]
10.4%: [4] | [6]
15.6%: [2] | [18]
< 10%: all other assays above

O=C1N=C2OC(c3ccccc3)=NN2C1=O
12.5%: [11]
15.2%: [29]
20.5%: [40]
< 10%: all other assays above
